Here are results for 57 compounds from PubChem BioAssay AID1899 (The Scripps Research Institute Molecular Screening Center, 2009).

Among all 300,000 compounds or so, about 1,000 (0.33%) were called active. Shown is part of a subset that was picked to be rich in actives. Unmarked numbers belong to inactive results.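 Rule for the calls: active = inhibition above the mean of all tested compounds plus 3 SD, set per screening campaign (cut at about 45% in these data); inactive = the rest.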

The inhibition is the relative decrease from the control value, in per cent.

The test system of the experiment is HCV core protein (residues 1-106) dimerization. Briefly: inhibitors of HCV core protein dimerization, primary screen, biochemical, TR-FRET, high-throughput (AID 1899). The conditions noted are these: TR-FRET GST/Flag-core106 dimerization, 1536-well; at 5 µM; stronger effect = higher value. In short, it runs like this:
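Test system: GST/Flag-tagged HCV core106 proteins; Medium: KF-containing HEPES buffer, pH 7.45, DTT, CHAPS, BSA; Times: compound-protein-antibody incubation 4 h at 22.5 °C; Detection: TR-FRET 671 and 617 nm emission; Benchmarks: wells lacking GST-core106 and wells with excess unlabelled core106.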
As to `CC(c1ccco1)N(C(=O)c1ccc(S(=O)(=O)N2CCCCC2)cc1)c1ccccn1` (configuration not stated), the inhibition was -1.02%. The figure for `Cc1ccc(-c2cc(C(=O)N/N=C/C=C/c3ccco3)c3ccccc3n2)cc1C` is 68.2% (active); for `Cc1ccc(OCC(=O)Nc2nnc(-c3ccco3)s2)cc1` it is 2.47%; for `Cc1ccc(S(=O)(=O)N2CCC(C(=O)NCC3CCCO3)CC2)cc1` (configuration not stated) it is 4.25%. Regarding `Clc1ccccc1CSc1nnc(-c2ccco2)c(-c2ccco2)n1`, the inhibition was 60.8% (active).

Regarding `Cc1cc2nc3c(=O)n(Cc4ccccc4)c(=O)[nH]c3nc2cc1N`, the inhibition was 7.8%. For `Cc1ccc(/C=C(\C#N)C(=O)Nc2cccc3ncccc23)o1`, the inhibition is 64.5% (active). Take `CCN1C(=NCCc2cccnc2)N[C@@H](c2ccccc2)[C@H](C(=O)OC)[C@H]1C`: the inhibition was 8.18%. The result for `CSC1=N/C(=C\C=C\c2cccs2)C(=O)S1` reads 60.2% (active); that for `C=C1CCN([C@@H](Cc2ccccc2)C(=O)N2CCOCC2)S(=O)(=O)c2ccccc21`, 5.65%; that for `CCOC(=O)/C=c1\s/c(=C\c2ccc(C#N)cc2)c(=O)n1CC(=O)Nc1cccc(C)c1C`, 11.6%. The result for `Nc1ccc2nc3c(=O)[nH]c(=S)[nH]c3nc2c1` reads 47.1% (active). The figure for `CCn1c(C)c(C)c2cc(C(=O)N3CCN(c4cccc(C)c4C)CC3)ccc21` is 18%; for `Cc1ccc(C(=O)Nc2cccc3ncccc23)cc1[N+](=O)[O-]` it is 4.3%.

Take `CCOc1ccc(/C=C(/NC(=O)c2ccccc2)C(=O)NCCC(=O)O)cc1`: the inhibition was 2.36%. The figure for `CN1C(=O)/C(=C/c2ccco2)SC1=Nc1cccc(C(=O)O)c1` is 1.21%; for `Cc1ccc(NC(=O)c2csc3c2CCCC3)cc1` it is 5.39%. As to `CN(C(=O)CC1C(=O)NCCN1Cc1ccc(F)cc1Cl)C1CCCCC1` (configuration not stated), the inhibition was -6.47%.

For `Cc1ccc(C(=O)O)cc1-c1ccc(/C=C2\SC(=O)N(CC(=O)Nc3ccc4c(c3)OCO4)C2=O)o1`, the inhibition was 4.8%. Regarding `O=C(Cc1coc2ccc3ccccc3c12)NCc1cccs1`, the inhibition is 10.5%. The figure for `CN(NC(=O)C1CC(=O)N(c2ccccc2)C1)C1=NS(=O)(=O)c2ccccc21` (configuration not stated) is 1.86%; for `Cc1ccc(S(=O)(=O)N/N=C\c2cc3c(cc2[N+](=O)[O-])OCO3)cc1` it is 2.28%. The figure for `CCOc1ccccc1NC(=O)Cc1cccs1` is 55.5% (active). The result for `Cc1noc(/C=C/c2ccco2)c1S(=O)(=O)N1CCC(C(=O)Nc2ccc(Cl)cn2)CC1` reads 9.46%; that for `CCOc1ccc2c(c1)C(c1ccc(C)cc1)=NNC(c1ccc(C)cc1)=N2`, 6.95%; that for `CCOc1ccc(C(=O)NC(=S)Nc2ccc(N3CCOCC3)c(Cl)c2)cc1[N+](=O)[O-]`, 15.3%.

`O=C(Nc1ccc(S(=O)(=O)Nc2nccs2)cc1)c1cc(-c2ccncc2)nc2ccccc12`: the inhibition was 76% (active). The figure for `Nc1nc(O)c(CC(=O)O)s1` is -10.1%; for `Cc1nn(-c2ccccc2)c2c1C(c1ccc(F)cc1)C(C#N)=C(N)O2` (configuration not stated) it is -4.93%; for `CCOC(=O)c1c(C)n(C)c2ccc(OC)c(NC(=O)CN3CCC4(CC3)OCCO4)c12` it is -1.2%.

On to `Cc1ccc(C(=O)N/C(=C\c2cn(S(=O)(=O)N(C)C)c3ccccc23)C(=O)N2CCCC2)cc1`, for which the inhibition is 15.1%. For `Cc1ccc(C(=O)c2c(NC(=O)c3ccncc3)sc3c2CCCC3)cc1`, the inhibition is -2.83%. The figure for `CCOc1cc(NC(=S)NCCCOC)c(OCC)cc1NC(=O)c1ccco1` is -1.9%.

On to `COc1cc(OC)c(C(=S)N2CCCC2)cc1OC`, for which the inhibition is 4.43%. The figure for `COc1ccc(NC(=O)c2cc(-c3ccc(C)o3)nc3ccccc23)cc1` is 17.9%. The figure for `CCCn1c(O)c(CN2CCCC(C)C2)c(C)c(C#N)c1=O` (configuration not stated) is -8.8%; for `CC(=O)c1ccc(S(=O)(=O)N2CCC3(CC2)OCCO3)cc1` it is -8.35%; for `CCOc1ccc(NC(=S)NC(=O)/C=C/c2ccc(OC)cc2)c([N+](=O)[O-])c1` it is 47.8% (active). The result for `COc1ccc2c(CN3CCN(S(=O)(=O)c4cccs4)CC3)cc(=O)oc2c1` reads 11.7%; that for `CCN(CC(=O)Nc1ccccc1OC)C(=O)Cn1cnc2ccccc2c1=O`, 0.63%; that for `CN(C(=O)COC(=O)c1cc(-c2ccco2)nc2ccccc12)C1CCS(=O)(=O)C1` (configuration not stated), 77.2% (active). As for `C/C(=N\NC(=O)CC(C)C)c1c(C(F)(F)F)[nH]n(-c2nc3ccccc3s2)c1=O`, the inhibition is -0.73%. For `O=C(O)CSc1nccn1-c1cccc(Cl)c1`, the inhibition was -3.31%. The figure for `CS(=O)(=O)C1=NN2C(=N)/C(=C\c3ccc(OCCOc4ccccc4)cc3)C(=O)N=C2S1` is 18.8%; for `CN(C(=O)COC(=O)c1nc(Cl)ccc1Cl)C1CCS(=O)(=O)C1` (configuration not stated) it is 5.01%. The figure for `Cc1ccc(C(=O)c2coc3ccc(O)c(CN(C)C)c23)cc1` is -5.01%; for `c1ccc(CSc2nnc(-c3ccco3)c(-c3ccco3)n2)cc1` it is 63.8% (active); for `C=CCn1c(C)cc(C2=NNC(=NCC)SC2)c1C` it is -4.1%.

Consider `O=C(NCCN1CCN(C(=O)c2cccc([N+](=O)[O-])c2)CC1)C(=O)NCc1ccc(Cl)cc1`, for which the inhibition was -0.22%. In the case of `C[C@@H]1CC[C@@]2(OC1)O[C@H]1C[C@H]3[C@@H]4CC=C5C[C@@H](O)[C@H](O)C[C@]5(C)C4CC[C@]3(C)[C@H]1[C@@H]2C` (some centres not stated), the inhibition is -14.2%.

As to `CN(C)c1ccc(C(=S)N2CCN(C(=S)Nc3ccc(Cl)cc3)CC2)cc1`, the inhibition was 13%. The figure for `CCC(Cc1ccccc1)NS(=O)(=O)c1ccc2c(c1)NC(=O)CS2` (configuration not stated) is 6.21%; for `COc1ccc(NC(=O)c2cc(-c3cc(OC)c(OC)c(OC)c3)nc3ccccc23)c(OC)c1` it is -2.9%. The figure for `Cc1c(C(=O)N/N=C/c2ccccc2)[nH]c2c([N+](=O)[O-])cccc12` is 2.99%; for `CCc1ccc(NC(=O)Cn2ncn3c(cc4ccccc43)c2=O)cc1` it is 13%. The figure for `O=C(CN1CCN(S(=O)(=O)/C=C/c2ccccc2)CC1)NC(=O)NCc1ccco1` is 47.9% (active); for `CC(C)c1ccc(C2C(C(=O)c3ccco3)=C(O)C(=O)N2CC2CCCO2)cc1` (configuration not stated) it is -4.24%.
